Hits are enriched below; roughly 2.1% of the tested compounds scored in any of these assays.
MsrA act – bovine MsrA enzyme activators, primary screen, biochemical, absorbance, HTS; Methionine sulfoxide reductase A (Bos taurus); purified bovine MsrA, absorbance read-out; activation, % at 10.6 µM; 360,000 tested, 0.3% active; in the data active means activation above about 7.5%;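 further: 0% = vehicle and 100% = reference activator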
PKA-R2B act – activators of PKA-R2B holoenzyme, primary screen, biochemical, fluorescence polarization, Cy5-IP20, human; PKA-R2B holoenzyme dissociation; R2B truncated from residue 108, S112A mutant; 0% DMSO only, 100% 113 µM cGMP; activation, % at 11.4 µM; 340,000 tested, 0.079% active; AID 504700, 2011;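 active means activation above a cutoff set at the mean over all compounds plus 3 SD, cut at about 18% in these data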;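 further: higher means more holoenzyme dissociation and a rise in polarization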
Target sequence (P31323 whole entry, looked up, other chains not shown, the tested form may be a part): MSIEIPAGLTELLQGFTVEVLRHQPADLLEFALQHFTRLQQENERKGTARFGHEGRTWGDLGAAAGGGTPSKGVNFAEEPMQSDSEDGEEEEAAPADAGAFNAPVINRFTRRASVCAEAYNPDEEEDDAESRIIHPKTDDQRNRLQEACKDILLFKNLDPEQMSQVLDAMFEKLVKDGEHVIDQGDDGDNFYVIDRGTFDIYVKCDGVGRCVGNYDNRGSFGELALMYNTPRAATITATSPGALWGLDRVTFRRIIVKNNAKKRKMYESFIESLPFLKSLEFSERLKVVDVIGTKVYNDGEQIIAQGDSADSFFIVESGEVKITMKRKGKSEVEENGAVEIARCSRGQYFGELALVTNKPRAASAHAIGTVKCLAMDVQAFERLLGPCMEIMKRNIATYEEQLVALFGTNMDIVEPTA
MsrA inhibitor – bovine MsrA enzyme inhibitors, primary screen, biochemical, absorbance, HTS; Methionine sulfoxide reductase A (Bos taurus); purified bovine MsrA, absorbance read-out; inhibition, % at 15.5 µM; 360,000 tested, 0.75% active; AID 651718, 2012; in the data active means inhibition above about 4.5%;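 further: 0% = vehicle wells with enzyme and 100% = reference inhibitor wells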
PKA-R1A act – activators of PKA-R1A holoenzyme, primary screen, biochemical, fluorescence polarization, Cy5-IP20, bovine R1A, mouse PKAc; activation, % at 11.4 µM; 340,000 tested, 0.083% active; PKA-R1A dissociation; scaled: DMSO 0%, 113 µM cGMP 100%;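 active means percent activation above the mean of all tested compounds plus 3 SD, cut at about 19% in these data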;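 further: higher means more PKAc released from R1A so a rise in polarization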
IMP-1 inhibitor – IMP-1 metallo-beta-lactamase inhibitors, primary screen, biochemical, epi-absorbance readout, Pseudomonas aeruginosa enzyme; metallo-beta-lactamase IMP-1 (Pseudomonas aeruginosa); purified IMP-1, nitrocefin hydrolysis, epi-absorbance fluorescence; inhibition, % at 5.6 µM; 290,000 tested, 0.45% active;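 active means inhibition above the mean plus 3 SD of all compounds in the same screening run, cut at about 4.5% in these data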;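 further: 0% = IMP-1 with DMSO and 100% = DMSO wells lacking enzyme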
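System – purified recombinant IMP-1 beta-lactamase · Input – IMP-1 dispensed at 0.2 nM · Timing – 15 min preincubation plus 25 min reaction at 25 °C · Signal – Epi-absorbance fluorescence, 480 nm excitation, 530 nm emission · Measure – percent IMP-1 inhibition derived from blank-referenced optical density · Controls – Enzyme-plus-DMSO low control, enzyme-free DMSO high control · Replication – singlicate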
VIM-2 inh – VIM-2 metallo-beta-lactamase inhibitors, primary screen, biochemical, epi-absorbance readout, Pseudomonas aeruginosa enzyme; 290,000 tested, 0.89% active; purified VIM-2, nitrocefin hydrolysis, epi-absorbance fluorescence; inhibition, % at 5.6 µM;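 active means inhibition above the mean of all tested compounds plus 3 SD, cutoff set per screening run, cut at about 7.5% in these data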;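 further: red hydrolysis product quenches plate fluorescence so inhibitors raise well fluorescence; 0% = enzyme with DMSO and 100% = DMSO without enzyme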
Numbers without * were called inactive; / = not tested or not shown.

SMILES	MsrA act	PKA-R2B act	MsrA inhibitor	PKA-R1A act	IMP-1 inhibitor	VIM-2 inh
Cc1cccn2c(=O)c3cc(C(=O)NC4CCCCC4)n(C)c3nc12	-3.1	15.9	-1.6	0.3	-1.6	4.4
CCOC(=O)Cn1nc(-c2ccccc2)c2ccccc2c1=O	-1.8	-8.6	0.1	-0.5	5.2*	1.0
COCCNc1c2c(nc3c(-c4ccccc4)c(C)nn13)CCC2	-2.0	-11.8	0.7	-11.7	-2.7	5.8
COC(=O)[C@]1(Sc2ccc(OC)cc2)CC(=O)N[C@@H]1c1ccccc1	-0.6	/	-0.5	/	/	/
COc1cc(-c2csc(C)n2)ccc1O	-2.6	-5.0	-1.6	5.3	-3.1	-1.6
Cc1csc(-c2nc3ccccc3n2C(C(=O)NC(C)(C)C)c2cc3ccccc3o2)c1 (stereo unspecified)	/	/	0.1	/	/	/
CC1(C)Cc2c(c(N3CCOCC3)nc3sc4c(NN)ncnc4c23)CS1	-3.0	-2.8	0.5	0.1	11.9*	-0.2
Cc1cnc(C(=O)N(CCCn2ccnc2)C2C(=O)Nc3ccccc3N=C2c2ccccc2)cn1 (stereo unspecified)	-2.0	/	-1.4	/	/	/
Cc1c(C)c2ccc(OCC(=O)NCCN3CCOCC3)c(C)c2oc1=O	-4.3	-1.8	1.0	5.8	0.1	11.4*
Cc1sc2nc(SCC(=O)N3CCN(CCO)CC3)n(-c3ccccc3)c(=O)c2c1C	-3.1	3.5	2.3	7.0	-1.4	23.6*
CCc1c(-c2cccc(F)c2)ncn1CCc1ccccc1OC	/	/	-0.2	/	/	/
COc1ccc2c(CC(=O)OCC(=O)c3ccc(F)cc3)coc2c1	-5.8	-1.1	0.5	-2.1	5.3*	-1.9
CCCc1cc(=O)oc2c3c(cc(OCC(=O)NCCN4CCOCC4)c12)OC(C)(C)CC3	-3.5	-6.4	1.9	-0.6	-1.6	-1.4
C[C@H](c1ccccc1)N1C[C@@H](COCc2ccccc2)Oc2cccc(F)c2S1(=O)=O	/	/	1.5	/	/	/
CC(=O)Nc1ccc(NC(=O)CNC(=O)COc2ccccc2)cc1	-1.9	-3.5	0.3	7.0	-2.1	-2.2
CN1C(=O)Nc2cccc3cccc1c23	-1.4	10.3	0.9	2.4	-1.6	2.4
NC(=O)C1CCN(C(=O)CCc2nc3ccccc3c(=O)[nH]2)CC1	-2.6	1.8	-0.3	-2.4	-1.1	0.3
O=C(N/N=C/C(Br)=C/c1ccccc1)c1ccncc1	0.2	-0.3	3.6	3.9	-1.0	-1.3
N#CCOC(=O)/C=C/c1ccc2c(c1)OCO2	-6.0	7.4	7.0*	3.8	-2.6	-1.9
CC1=NNC(=O)C1Cc1ccc(F)cc1 (stereo unspecified)	-3.6	0.1	0.9	-1.6	-2.6	8.4*
COc1ccc(S(=O)(=O)NNS(=O)(=O)c2ccc(OC)c(OC)c2)cc1OC	-1.4	/	/	/	/	/
CC[C@H]1C=C[C@@H](C(C(=O)OC)C(=O)OC)CN1C(C)=O	0.0	11.8	-0.4	4.1	/	/
CCC(=O)N1CCc2cc(Br)cc(S(=O)(=O)NCc3ccco3)c21	-9.0	-15.1	/	-20.5	-2.2	-2.1
c1ccc(C2=Nn3c(nnc3-c3ccco3)SC2)cc1	-1.8	-9.8	2.0	-1.2	0.0	8.3*
CCCS(=O)(=O)NC(=O)C1(C)CCCN(C(=O)c2sccc2C)C1 (stereo unspecified)	-5.8	/	0.0	/	/	/
SMILES	MsrA act	PKA-R2B act	MsrA inhibitor	PKA-R1A act	IMP-1 inhibitor	VIM-2 inh
COc1ccc(C2=Nn3c(nnc3-c3ccccc3C(F)(F)F)SC2)cc1OC1CCOC1 (stereo unspecified)	-7.2	0.7	2.2	7.1	/	/
CCCCc1cc(=O)oc2c3c(cc(OCC(=O)NCCCO)c12)OC(C)(C)CC3	-4.0	-1.2	0.4	-5.5	-1.0	-1.8
O=C(NCC1CCCO1)c1cc(-c2ccccc2F)no1 (stereo unspecified)	-1.4	-6.0	0.4	-14.1	-1.1	-4.0
COc1ccc(-n2ccnc(SCC(=O)NC3CCCC3)c2=O)cc1	-9.4	-6.3	0.9	-10.5	4.6*	3.0
Cc1snc(S(=O)(=O)/C(C#N)=N/Nc2ccc(C(F)(F)F)cc2)c1C#N	0.6	-7.4	4.6*	-1.1	-2.1	-0.9
CCc1cc(=O)oc2cc(C)cc(OC(C)C(=O)NC3CC(C)(C)NC(C)(C)C3)c12 (stereo unspecified)	-9.4	-6.5	0.6	-7.5	-1.8	1.7
O=C(Nc1cccc(-c2ccc3nncn3n2)c1)C(F)(F)F	-0.1	-15.1	-1.1	-3.4	-4.1	8.0*
COc1nc(NC(C)C)nc(N(C#N)CN2C(=O)c3ccccc3S2(=O)=O)n1	-13.9	7.8	-0.5	-13.6	12.0*	6.8
CN1C(=O)N(C)c2cccc3cccc1c23	-1.7	-1.7	0.9	-4.6	-2.2	9.3*
Cc1ccc(Cl)c2c1=NC(=O)C=2c1[nH]c(=S)[nH]c1O	-6.7	13.0	-0.3	-14.4	6.4*	2.5
O=C(Nc1ccccc1)Nc1n[nH]c2nnc(-c3ccccc3)c(-c3ccccc3)c12	-3.4	-7.2	-1.4	2.1	20.9*	0.3
CN(c1ccccc1)c1ccc(/C=C(/CCC(=O)O)c2nc3ccccc3s2)cc1[N+](=O)[O-]	-3.6	-4.6	1.8	-11.5	/	/
CC(=O)OC1CC(C)N(C(=O)c2ccccc2)c2ccc(C)cc21 (stereo unspecified)	-4.4	-3.2	-0.1	5.6	-2.6	-2.4
C/C(=N\Nc1nc(C)cc(C)n1)c1ccc(C)o1	-0.5	/	1.6	/	-1.1	-1.9
CC1CC(C)CN(CCCNC(=O)c2cc3c(=O)[nH]c4ccccc4c3n2C)C1 (stereo unspecified)	-5.1	-8.7	0.4	7.7	-1.6	12.1*
COc1ccccc1NOC(=O)CCOc1ccccc1	-2.3	3.4	-0.2	6.0	/	/
CC(C)[C@H](NC(=O)OC(C)(C)C)c1cc(C(=O)N(C)CCN(C)C)c(N)s1	/	/	1.9	/	/	/
CCOC(=O)c1cnc2c(OC)cccc2c1NCc1cccnc1	-2.3	-0.2	2.5	-3.0	-4.6	10.9*
Cc1ccc2oc(=O)c3cc(C(=O)NCCCN4CCCC(C)C4)sc3c2c1 (stereo unspecified)	-1.1	2.5	1.1	-5.0	-3.4	10.7*

Compound activity (PubChem BioAssay)
